HDAC3 inhib = blocks human histone deacetylase 3; 320,000 tested, 0.15% active; O15379; AID 2718; recombinant HDAC3, fluorogenic peptide/trypsin coupled, fluorescence; inhibition, % at 8.3 µM; in the data active = inhibition above about 26%, passing the limit was not always enough
IDE act = activators of human insulin-degrading enzyme in cells; P14735; HEK cells, FAbeta-B cleavage, fluorescence polarization; 0% vehicle, 100% cell-free pure enzyme wells; activation, % at 5.96 µM; 340,000 tested, 0.073% active; AID 493087;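 active = activation above the mean of all tested compounds plus 3 SD, set per screening campaign, cut at about 17% in these data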
Efflux pump mplx = antifungal efflux pump inhibition, Nile Red retention; S. cerevisiae Candida pump triplex; inhibition, % at 10 µM; 330,000 tested, 0.44% active; AID 485275;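 active = plate passing quality check with inhibition over a set limit, or well fluorescence over plate mean plus 4 SD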;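 note: Nile Red retained in pooled yeast measured as flow cytometry median fluorescence; higher means more Nile Red kept so more efflux inhibition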
Tb MetRS inh = Trypanosoma brucei MetRS inhibition; purified T. brucei MetRS, ATP depletion, Kinase-Glo luminescence; inhibition, % at 11.9 µM; 360,000 tested, 0.4% active; AID 624268;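 active = inhibition above a per-plate cutoff of the control wells' mean inhibition plus 3 SD, cut at about 5.5% in these data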
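technique = Kinase-Glo luminescence, ATP depletion format | system = purified MetRS (methionyl-tRNA synthetase) enzyme from Trypanosoma brucei | timing = 15 min preincubation, 2 h reaction, all 25 °C | evaluation = percent inhibition versus plate control medians | dosing = single dose, 11.9 µM final nominal, 0.9% final DMSO | also added = substrates ATP, L-methionine and bulk Escherichia coli tRNA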
IDE cell inh = inhibits human insulin-degrading enzyme in HEK cells. P14735. FAbetaB cleavage, fluorescence polarization. inhibition, % at 5.59 µM. 320,000 tested, 0.41% active. AID 434962;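 active = percent inhibition above the average of all tested compounds plus 3 SD, set per screening campaign, cut at about 16% in these data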;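 note: IDE supplied by intact live HEK cells; FP after avidin binding of uncleaved biotin substrate so inhibition keeps polarization high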
Yeast superoxide = yeast age-related superoxide inhibition as caloric restriction mimetic. S. cerevisiae aged cells, superoxide DHE fluorescence; stronger effect = lower value. superoxide response (% of plate mean), % at 10 µM. 330,000 tested, 0.18% active. AID 2690;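 active = superoxide response under a set limit, about three screen SD below normal, cut at about 65% in these data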;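 note: yeast aged for seven days with compound at 30 °C before DHE staining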
Tb MetRS conf = Trypanosoma brucei MetRS inhibition confirmed | shares compounds with Tb MetRS inh | T. brucei MetRS enzyme, luminescence (ATP depletion) | inhibition, % at 11.9 µM | 1,400 tested, 93% active | AID 624412; in the data active = inhibition above about 7%
Jurkat tox = kills Jurkat cells in T. brucei MetRS counterscreen; shares compounds with Tb MetRS inh; Jurkat cells viability, ATP luminescence; inhibition, % at 8.3 µM; 1,400 tested, 12% active; AID 624413; in the data active = inhibition above about 15%
Tb MetRS inh FP = T. brucei MetRS inhibition, orthogonal assay | shares compounds with Tb MetRS inh | purified T. brucei MetRS, fluorescence polarization | inhibition, % at 11.9 µM | 1,400 tested, 44% active | AID 651607; in the data active = inhibition above about 17%
Each line names hits and unclear results; the compound was inactive in the other large screens (follow-up assays come after a bar, where shown). A selection: hits, their analogues and other compounds. The true share with any hit is near 1.4%.

COc1cccc2c1C(=O)c1c(O)c3c(c(O)c1C2=O)CC(O)(C(C)=NO)CC3OC1CC(N)C(O)C(C)O1 (stereo not drawn)	none (no result: HDAC3 inhib, Efflux pump mplx, IDE cell inh, Yeast superoxide)
Cc1ccc2c(c1)c(=O)c1c3n2CCN(CC2CO2)C3CC1 (stereo not drawn)	none
CCC(C)NC(=O)c1c(N)n(Cc2ccc3c(c2)OCO3)c2nc3ccccc3nc12 (stereo not drawn)	Tb MetRS inh 6.3 | Tb MetRS conf inactive | Jurkat tox inactive | Tb MetRS inh FP inactive
Cn1cc(C=O)c2nccnc21	none (no result: HDAC3 inhib, IDE act, Efflux pump mplx, IDE cell inh, Yeast superoxide)
NNC(=O)CN1C(=O)CN=C(c2ccccc2)c2cc(Br)ccc21	Tb MetRS inh 22.4 | Tb MetRS conf inactive | Jurkat tox inactive | Tb MetRS inh FP inactive
COCCCn1c(N)c(C(=O)Nc2ccccc2)c2nc3ccccc3nc21	none (no result: IDE act)
CCC(C)NC(=O)c1c(N)n(CCCOC)c2nc3ccccc3nc12 (stereo not drawn)	Tb MetRS inh 5.7 | Tb MetRS conf inactive | Jurkat tox inactive | Tb MetRS inh FP inactive
CCCCn1c(NS(=O)(=O)c2ccccc2)c(C(=O)OCC)c2nc3ccccc3nc21	Tb MetRS inh 12.7 | Tb MetRS conf inactive | Jurkat tox inactive | Tb MetRS inh FP inactive
